Assay results from ChEMBL document CHEMBL1157857, “Synthesis and antimicrobial of new anthraquinone derivatives incorporating pyrazole moiety” (2010).

How the values were obtained:
Assay type in all cases: functional
[1] = test system: Pseudomonas aeruginosa; experiment: Antibacterial activity against Pseudomonas aeruginosa at 2 mg/ml after 24 hrs by agar diffusion method; details: read-out: DIZ
Procedure, shortened: (§1)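 Bacteria grown on nutrient agar, incubated 24 h; inhibition zone diameter measured as activity read-out. Three replicate plates per compound. DMSO-only control included for each organism. Ampicillin, chloramphenicol and cloxacillin used at 2 mg/mL as reference drugs.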

[2] = test system: Staphylococcus epidermidis; experiment: Antibacterial activity against Staphylococcus epidermidis at 2 mg/ml after 24 hrs by agar diffusion method; details: read-out: DIZ; procedure, shortened: as §1
[3] = test system: Alternaria solani; experiment: Antifungal activity against Alternaria solani at 2 mg/ml after 7 days by agar diffusion method; details: 168 h, read-out: DIZ
Procedure, shortened: (§2)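 Fungi tested on potato dextrose agar, incubated seven days; diameter of inhibition zone recorded as activity measure. Three plates per compound as replicates. DMSO without test compound served as control for each organism. Reference drugs (ampicillin, chloramphenicol, cloxacillin) used at 2 mg/mL.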

[4] = test system: Fusarium solani; experiment: Antifungal activity against Fusarium solani at 2 mg/ml after 7 days by agar diffusion method; details: 168 h, read-out: DIZ; procedure, shortened: as §2

| Structure (SMILES) | zone of inhibition at 2000 µg/mL [1] [mm] | zone of inhibition at 2000 µg/mL [2] [mm] | zone of inhibition at 2000 µg/mL [3] [mm] | zone of inhibition at 2000 µg/mL [4] [mm] |
| --- | --- | --- | --- | --- |
| O=C1c2ccccc2C(=O)c2cc(-n3cnc4n[nH]c(Nc5ccccc5)c4c3=O)ccc21 | 20 | 15 | 11 |  |
| Cc1cc(C)n2nc(Nc3ccccc3)c(C(=O)Nc3ccc4c(c3)C(=O)c3ccccc3C4=O)c2n1 | 17 | 20 | 14 | 13 |
| Cc1ccc(C)n1-c1n[nH]c(Nc2ccccc2)c1C(=O)Nc1ccc2c(c1)C(=O)c1ccccc1C2=O | 16 | 19 |  |  |
| Nc1n[nH]c(Nc2ccccc2)c1C(=O)Nc1ccc2c(c1)C(=O)c1ccccc1C2=O | 14 | 11 | 14 | 16 |
| CN(C)/C=C(\C#N)C(=O)Nc1ccc2c(c1)C(=O)c1ccccc1C2=O | 14 |  |  | 12 |
| Nc1n[nH]cc1C(=O)Nc1ccc2c(c1)C(=O)c1ccccc1C2=O | 16 | 22 | 17 | 16 |
| Cc1cc(C)c2c(N/N=C(/C#N)C(=O)Nc3ccc4c(c3)C(=O)c3ccccc3C4=O)n[nH]c2n1 | 27 | 19 | 18 | 13 |
| Cc1cc(C)c2c(n1)nn1c(N)c(C(=O)Nc3ccc4c(c3)C(=O)c3ccccc3C4=O)nnc21 | 21 | 14 | 19 | 17 |
| Cc1c(N/C(Nc2ccccc2)=C(\C#N)C(=O)Nc2ccc3c(c2)C(=O)c2ccccc2C3=O)c(=O)n(-c2ccccc2)n1C | 22 | 24 | 21 | 16 |
| Cc1nn(-c2ccccc2)c2c1cnc1c(C(=O)Nc3ccc4c(c3)C(=O)c3ccccc3C4=O)c(Nc3ccccc3)nn12 | 19 | 17 |  | 14 |
| O=C1c2ccccc2C(=O)c2cc(NC(=O)c3c(Nc4ccccc4)nn4c5c(cnc34)CCc3ccccc3-5)ccc21 | 20 | 25 | 22 | 14 |
| COc1ccc(-c2ccnc3c(C(=O)Nc4ccc5c(c4)C(=O)c4ccccc4C5=O)c(Nc4ccccc4)nn23)cc1 | 20 | 21 | 17 | 15 |
| CS/C(Nc1ccccc1)=C(\C#N)C(=O)Nc1ccc2c(c1)C(=O)c1ccccc1C2=O | 13 | 12 | 12 |  |
| CC1(C)S[C@@H]2[C@H](NC(=O)[C@H](N)c3ccccc3)C(=O)N2[C@H]1C(=O)O [AMPICILLIN] | 21 | 19 | 19 | 17 |
| O=C(N[C@H](CO)[C@H](O)c1ccc([N+](=O)[O-])cc1)C(Cl)Cl [CHLORAMPHENICOL] | 24 | 27 | 18 | 17 |
| Cc1onc(-c2ccccc2Cl)c1C(=O)N[C@@H]1C(=O)N2[C@@H]1SC(C)(C)[C@@H]2C(=O)O [CLOXACILLIN] | 30 | 22 | 20 | 22 |
